# Kir21 block: inhibitors of mouse Kir2.1 inward-rectifier potassium channel; HEK293-Kir2.1, FluxOR thallium flux fluorescence; hits give low values; B-score at 10 µM; actives 0.85% (n = 310,000);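 active = fluorescence ratio B-score at or below minus 3 SD of library scores, with starting-brightness B-score within 2 SD, cut at about -4.2 in these data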;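 note: channel flux triggered by added potassium and thallium sulfate stimulus; B-score of peak minus minimum fluorescence over baseline after thallium stimulus; more negative B-score means stronger Kir2.1 block with less thallium influx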
# TRPC4 inh: inhibitors of mouse TRPC4 channel, primary screen, Fluo4 calcium, HEK293 TRPC4beta/mu-opioid cells; DAMGO-evoked Fluo4 calcium flux; hits give low values; B-score at 10 µM; actives 0.39% (n = 300,000); AID 2247, 2010;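 active = B-score over 3 SD under the library average, no early fluorescence shift, positive overall ratio signal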
#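 Assay system: HEK293 cells with stable TRPC4beta plus mu-opioid receptor expression; Probe or stimulus: DAMGO in two steps, submaximal then maximal; Dosing: single-point compound dosing; Measured by: Fluo4 calcium-dye fluorescence, kinetic read; Read-out basis: B score from integrated Fluo4 fluorescence ratio.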
# TRPC6 inh: mouse TRPC6 channel inhibitors, primary screen, cell-based, HEK293, membrane potential dye; ACh-evoked depolarization; hits give low values; B-score at 10 µM; actives 1.1% (n = 310,000); AID 2553, 2010; Short transient receptor potential channel 6 (Mus musculus), Q61143;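 active = B-score under library mean minus 3 SD, initial fluorescence not abnormally high, positive integrated signal ratio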;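 note: B-score derived from integrated fluorescence ratio over the kinetic read; more negative B-score means stronger inhibition of depolarization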
# TRPC4 potent: positive allosteric modulators of TRPC4, primary screen, cell-based, mouse TRPC4beta, HEK293 mu-opioid, Fluo-4 calcium; DAMGO EC20, Fluo-4 Ca2+ flux; hits give high values; B-score at 10 µM; Short transient receptor potential channel 4 (Mus musculus), Q9QUQ5; actives 0.42% (n = 310,000);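 active = B-score of calcium response area above 5 SD of library B-scores, with initial fluorescence ratio within 5 SD of library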;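 note: B-score of integrated fluorescence ratio over time as area under calcium response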
# TRPC4 act: activators of mouse TRPC4 channel, primary screen, Fluo4 calcium, HEK293 TRPC4beta/mu-opioid cells; Short transient receptor potential channel 4 (Mus musculus), Q9QUQ5; Fluo4 calcium fluorescence; hits give high values; B-score at 10 µM; actives 0.49% (n = 310,000); AID 2237, 2010;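 active = B-score above 5 SD of library B-scores, and initial fluorescence ratio not above library mean plus 5 SD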;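 note: positive B-score marks a calcium rise read as TRPC4 activation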
#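 Material: TRPC4beta and mu-opioid receptor HEK293 stable cells | Incubation: 45 min room-temperature Fluo4 loading, 110 s read | Detection: Kinetic Fluo4 calcium fluorescence | Measure: Integrated baseline-normalised fluorescence ratio, converted to per-well B score | Benchmarks: Low control buffer alone, high control maximal DAMGO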
# TRPC6 act: mouse TRPC6 channel activators, primary screen, cell-based, HEK293, membrane potential dye; HEK293-TRPC6 membrane potential dye fluorescence; hits give high values; actives 0.13% (n = 310,000); B-score at 10 µM;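 active = B-score of the integrated fluorescence ratio above library mean plus 3 SD, and starting fluorescence ratio within library mean plus 5 SD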;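 note: higher score means more depolarization so channel activation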
# TRPC4 spec 2: second check of whether TRPC6 inhibitors also affect mouse TRPC4. shares compounds with TRPC6 inh. HEK293 TRPC4/MOR, membrane potential dye fluorescence; channel activated by saturating DAMGO dose. inhibition, % at 10 µM. actives 42% (n = 920). AID 2776;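 active = compounds whose fluorescence signal differed from control wells by over 3 SD, either direction, in both duplicate plates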
# TRPC4 spec: mouse TRPC4 modulation by TRPC6 hits, confirmation, selectivity assay for TRPC6 inhibitor project, cell-based, HEK293 TRPC4/mu-opioid, membrane potential dye; shares compounds with TRPC6 inh; membrane potential fluorescence; activity change, negative = inhibition, % at 10 µM; actives 61% (n = 920); AID 2777, 2010;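 active = rise or fall in signal beyond 3 SD of buffer-only wells in both replicate plates, either sign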;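 note: integrated kinetic ratio of fluorescence range over baseline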
# HEK293 MPD ctr 2-1: nonspecific membrane potential effects, parental HEK293, confirmation, counter-screen for TRPC6 inhibitor project, cell-based, second counter screen | shares compounds with TRPC6 inh | parental HEK293 membrane potential dye fluorescence; maximal acetylcholine challenge after compound addition | signal change vs control, % at 10 µM | actives 31% (n = 920);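 active = membrane potential signal moving either way by over 3 SD of the maximum-effect control, in both duplicate plates, meaning non-specific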
# HEK293 MPD ctr-1: membrane potential modulation in parental HEK293, confirmation, counter-screen for TRPC6 inhibitor project, cell-based | shares compounds with TRPC6 inh | parental HEK293 membrane potential dye fluorescence | membrane potential signal change, % at 10 µM | actives 60% (n = 920) | AID 2780, 2010;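 active = membrane potential signal shifting up or down by more than 3 SD of buffer-only wells, on both duplicate plates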
# HEK293 MPD ctr-2: parental HEK293 membrane potential modulation, confirmation, counter-screen for TRPC6 modulator project, cell-based. shares compounds with TRPC6 inh. membrane potential dye fluorescence. membrane potential signal change, % at 10 µM. actives 51% (n = 2,400). AID 488924, 2010;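 active = membrane potential signal moves up or down beyond 5 SD from buffer-only wells, on both duplicate plates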
# HEK293 MPD ctr 2-2: second check of TRPC6 modulator effects in parental HEK293 cells; shares compounds with TRPC6 inh; membrane potential dye fluorescence; after compound, maximal acetylcholine stimulation; inhibition, % at 10 µM; actives 14% (n = 2,400); AID 488926;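 active = membrane potential signal drops by more than 5 SD from the mean control signal, in both duplicate plates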;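 note: plate controls were acetylcholine ECmax control wells for no effect and buffer only wells for full effect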
# TRPC4/MOR mod: TRPC4 modulation by TRPC6 hit compounds, confirmation, selectivity assay for TRPC6 modulator project, cell-based, HEK293 TRPC4/mu-opioid, membrane potential dye, mouse; percent change from control (negative = decrease, positive = increase), % at 10 µM; shares compounds with TRPC6 inh; membrane potential fluorescence; actives 69% (n = 2,400);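 active = membrane potential signal moved up or down beyond 5 SD of buffer control wells, in both duplicate plates, actives on both sides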;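 note: plate controls were assay buffer wells for no effect and DAMGO maximal-effect wells for full effect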
# TRPC4/MOR inh 2: second selectivity test of TRPC6 modulators against mouse TRPC4 | HEK293 TRPC4/mu-opioid, membrane potential dye fluorescence; stimulated with maximal-effect DAMGO | AID 488928 | inhibition, % at 10 µM | actives 55% (n = 2,400) | shares compounds with TRPC6 inh;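 active = drop in membrane potential signal beyond 5 SD of the control wells in both duplicate plates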;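 note: TRPC4 counter screen for TRPC6 hits run under conditions tuned for TRPC6 not TRPC4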
# TRPC6 inh conf: mouse TRPC6 channel inhibitors, confirmation, HEK293 cells, membrane potential dye, duplicate; shares compounds with TRPC6 inh; ACh-evoked depolarization; inhibition, % at 10 µM; actives 43% (n = 3,300); AID 488960, 2010;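 active = fluorescence ratio falls more than 5 SD below the full-stimulation control mean, in both duplicate runs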;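 note: integrated fluorescence ratio of peak minus minimum over baseline after agonist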
# TRPC6 act confirm: mouse TRPC6 channel activators, confirmation, HEK293 cells, membrane potential dye, duplicate | actives 11% (n = 2,800) | AID 488961, 2010 | HEK293-TRPC6 membrane potential dye fluorescence, FDSS | activation, % at 10 µM | shares compounds with TRPC6 inh;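 active = ratio signal rise beyond 5 SD above unstimulated control wells' mean, seen in both duplicate runs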;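 note: plate controls were buffer EC0 wells for no effect and acetylcholine ECmax response for full effect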
# * = called active by the depositor; i = inactive; · = no result shown; + = active, no number. Only some compounds are listed: those with a hit (about 2.9% of all), similar ones and a draw of the others.
SMILES,Kir21 block,TRPC4 inh,TRPC6 inh,TRPC4 potent,TRPC4 act,TRPC6 act,HEK293 MPD ctr-2,HEK293 MPD ctr 2-2,TRPC4/MOR mod,TRPC4/MOR inh 2,TRPC6 inh conf,TRPC6 act confirm,others
Cc1ccc(C(=O)N2CC(=O)NC(=O)C2)cc1,-0.07,i,i,i,i,i,·,·,·,·,·,·,
Cc1ccc(S(=O)(=O)/N=C2/NC(=O)/C(=C\c3cc(Br)cc(Br)c3O)S2)cc1,-11.4,i,i,34*,64*,71.3*,+,i,197.5%*,i,i,401.5%*,
Cc1sc(NC(=O)c2ccco2)c(CN2CCN(Cc3ccccc3)CC2)c1C,1.08,i,i,i,i,i,·,·,·,·,·,·,
COc1ccccc1-c1cc(C(=O)N/N=C\c2cn(C)nc2C)c2ccccc2n1,0.01,i,-5.91*,i,i,i,i,i,i,i,44.0%*,·,
O=C(Cc1ccc([N+](=O)[O-])cc1)Nc1ccc2c(c1)CCC2,-1.28,i,-5.21*,i,i,i,i,i,i,i,i,i,
O=C(N/N=C/c1ccccc1[N+](=O)[O-])C(=O)N1CCCC1,-1.26,i,i,i,i,i,·,·,·,·,·,·,

# Screening results: PubChem, Johns Hopkins Ion Channel Center
